Measured values published in ChEMBL document CHEMBL4513216, “Probing the Open Global Health Chemical Diversity Library for Multistage-Active Starting Points for Next-Generation Antimalarials” (ACS Infect Dis, 2020).

Assay: Toxicity liver stage against HepG2, at 10uM
Format: cell-based
Design: test concentration 10 uM, cell line HepG2-A16-CD81EGFP
Conditions: human, HepG2-A16-CD81EGFP cells; read-out: INHIBITION
How it was run: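 Uninfected HepG2-A16-CD81EGFP cells, 3 × 10^3 per well, 1536-well, plated on prespotted compound at 10 μM final, parasite-free screening media added to match infected plates; puromycin 10 μM positive, DMSO 0.5% negative; run in parallel with 48 h PbLuc assay at 37 °C, 5% CO2; viability by CellTiter-Glo luminescence, normalized to controls.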

Question: With `CCCn1ncc(-c2ccnc(NC3CCSC3)n2)c1C` (stereo not given) as the compound, how does the cytotoxicity at 10 µM read?
Answer: Its cytotoxicity at 10 µM is 2.65%.

Question: For `CC(C)Nc1ccnc(N2Cc3cnc(C(C)(C)C)nc3C2)n1`, which cytotoxicity at 10 µM is on record?
Answer: The cytotoxicity at 10 µM was 8.33%.

Question: For `Cc1n[nH]c(C)c1CCC(=O)NCC1CCOc2ccccc2C1` (stereo not given), which cytotoxicity at 10 µM is on record?
Answer: Its cytotoxicity at 10 µM is -45.6%.

Question: With `CNC(=O)c1n[nH]c2c1C(c1cccc3c1OC(C)(C)C3)CC(=O)N2` (stereo not given) as the compound, how does the cytotoxicity at 10 µM read?
Answer: The cytotoxicity at 10 µM was 0.0642%.

Question: Which cytotoxicity at 10 µM does the source give for `CCC(Nc1cccc(OC)c1)C(=O)N(CCO)Cc1nccs1` (stereo not given) here?
Answer: Its cytotoxicity at 10 µM is 3.94%.

Question: For `O=c1[nH]c(-c2ccc(F)cc2)nc2c1CCNC2`, which cytotoxicity at 10 µM is on record?
Answer: The cytotoxicity at 10 µM was -2.47%.

Question: With `CCC1CCC(NCCN2CCOCC2)CC1` (stereo not given) as the compound, how does the cytotoxicity at 10 µM read?
Answer: The cytotoxicity at 10 µM was 3.62%.

Question: With `O=C(c1ccc(=O)[nH]c1)N1CCC(Oc2cccc(C(F)(F)F)c2)CC1` as the compound, how does the cytotoxicity at 10 µM read?
Answer: Its cytotoxicity at 10 µM is 2.26%.

Question: For `CC(C)[C@H]1CN(c2cnccn2)C[C@@H]1NC(=O)C1(C#N)CCOCC1`, which cytotoxicity at 10 µM is on record?
Answer: The cytotoxicity at 10 µM was -6.35%.

Question: For `CN(C)CCn1ccnc1C1CCCN(c2nccc3ccccc23)C1` (stereo not given), which cytotoxicity at 10 µM is on record?
Answer: The cytotoxicity at 10 µM was -7.55%.

Question: Which cytotoxicity at 10 µM does the source give for `CC[C@@]1(O)CCN(c2ncc(Cl)cc2F)C[C@H]1O` here?
Answer: Its cytotoxicity at 10 µM is 2.38%.

Question: With `Cc1nccn1CCCN1CCCC(c2ccccc2)C1` (stereo not given) as the compound, how does the cytotoxicity at 10 µM read?
Answer: The cytotoxicity at 10 µM was -24.8%.

Question: With `CC(=O)c1ccc(CN2CCCC23CCN(c2ccccn2)CC3)cc1` as the compound, how does the cytotoxicity at 10 µM read?
Answer: The cytotoxicity at 10 µM was 1.5%.

Question: For `Cc1nc(C)n(CCNS(=O)(=O)NCc2ccccc2)n1`, which cytotoxicity at 10 µM is on record?
Answer: The cytotoxicity at 10 µM was -11.4%.

Question: For `CN1CC2(CCN(c3ncnc4c3CCNC4)CC2)OC1=O`, which cytotoxicity at 10 µM is on record?
Answer: The cytotoxicity at 10 µM was -3.2%.

Question: For `COc1ccc(C(=O)N2CCOCC(CO)C2)cc1N1CCOCC1` (stereo not given), which cytotoxicity at 10 µM is on record?
Answer: Its cytotoxicity at 10 µM is -14%.

Question: With `CN1CCC(Oc2ccc(-n3ccnc3-c3ccncc3)cc2)CC1` as the compound, how does the cytotoxicity at 10 µM read?
Answer: The cytotoxicity at 10 µM was -3.05%.

Question: With `COCCCN1CCN(C(=O)C(c2cccc(F)c2)N(C)C)CC1` (stereo not given) as the compound, how does the cytotoxicity at 10 µM read?
Answer: Its cytotoxicity at 10 µM is -13.1%.

Question: With `O=C(CN1CCOC1=O)N1CCc2nnc(Cc3ccccc3)n2CC1` as the compound, how does the cytotoxicity at 10 µM read?
Answer: The cytotoxicity at 10 µM was -45.6%.

Question: Which cytotoxicity at 10 µM does the source give for `Cc1ccccc1C1CCCN1C(=O)CN1CC2(CCNCC2)OC1=O` (stereo not given) here?
Answer: The cytotoxicity at 10 µM was -11.1%.

Question: Which cytotoxicity at 10 µM does the source give for `O=C(c1ccccn1)N1CCc2c(nc(N3CCCC3)[nH]c2=O)C1` here?
Answer: Its cytotoxicity at 10 µM is -5.71%.

Question: Which cytotoxicity at 10 µM does the source give for `C=Cn1ncc(CN2C[C@@H]3CCCN3C[C@@H]2Cc2ccccc2)c1C` here?
Answer: Its cytotoxicity at 10 µM is -5.74%.

Question: With `Cc1ccccc1C1(C(=O)NCCN2CCCC(C)C2)CCOCC1` (stereo not given) as the compound, how does the cytotoxicity at 10 µM read?
Answer: The cytotoxicity at 10 µM was -2.34%.

Question: With `COCCn1cc(NC(=O)NCC(c2cccc(F)c2)N(C)C)cn1` (stereo not given) as the compound, how does the cytotoxicity at 10 µM read?
Answer: The cytotoxicity at 10 µM was -5.6%.

Question: For `Cc1cnn(CC2CN(Cc3nc(-c4ccsc4)no3)CCO2)c1` (stereo not given), which cytotoxicity at 10 µM is on record?
Answer: Its cytotoxicity at 10 µM is -9.74%.

Question: Which cytotoxicity at 10 µM does the source give for `CC(C)c1nc(CN2CCOC(CNc3cccnn3)C2)cs1` (stereo not given) here?
Answer: The cytotoxicity at 10 µM was -2.93%.

Question: For `c1cc2n(n1)CC(CNCc1ccc(OC3CCCCC3)nc1)CN2` (stereo not given), which cytotoxicity at 10 µM is on record?
Answer: Its cytotoxicity at 10 µM is -8.49%.

Question: With `Cc1nc(C)n(CC2CN(c3ccc(C#N)cn3)CCO2)n1` (stereo not given) as the compound, how does the cytotoxicity at 10 µM read?
Answer: The cytotoxicity at 10 µM was -10.5%.

Question: Which cytotoxicity at 10 µM does the source give for `CCc1nnsc1C(=O)NCCn1nc2ccccn2c1=O` here?
Answer: Its cytotoxicity at 10 µM is -2.04%.

Question: Which cytotoxicity at 10 µM does the source give for `Cc1nnc(NCc2ccccc2Cl)c(C#N)c1C` here?
Answer: Its cytotoxicity at 10 µM is -5.06%.

Question: For `CC(NC(=O)NCCN1CCCCCC1=O)c1nncn1C` (stereo not given), which cytotoxicity at 10 µM is on record?
Answer: The cytotoxicity at 10 µM was -7%.

Question: Which cytotoxicity at 10 µM does the source give for `CC(Cn1cccn1)NC(=O)NCCc1cnn(C)c1` (stereo not given) here?
Answer: The cytotoxicity at 10 µM was -0.0611%.

Question: For `CCN1CCN(C2CCN(Cc3cc(C)on3)CC2)C1=O`, which cytotoxicity at 10 µM is on record?
Answer: The cytotoxicity at 10 µM was -5.74%.

Question: Which cytotoxicity at 10 µM does the source give for `COc1cccc(CNc2cnn(C)c(=O)c2Cl)c1` here?
Answer: The cytotoxicity at 10 µM was -8.78%.

Question: With `CCCN(Cc1ccccc1)Cn1nc(C)c2c(C)onc2c1=O` as the compound, how does the cytotoxicity at 10 µM read?
Answer: Its cytotoxicity at 10 µM is -9.98%.

Question: With `COc1cc(C)nc(N2CCN(C(=O)c3ccc[nH]3)CC2)n1` as the compound, how does the cytotoxicity at 10 µM read?
Answer: Its cytotoxicity at 10 µM is -5.11%.

Question: For `COc1c(CNCC(c2cccc(F)c2)N(C)C)c(C(C)C)nn1C` (stereo not given), which cytotoxicity at 10 µM is on record?
Answer: The cytotoxicity at 10 µM was -3.27%.

Question: For `COc1ccc(CCC2CCCCN2)cc1` (stereo not given), which cytotoxicity at 10 µM is on record?
Answer: Its cytotoxicity at 10 µM is -9.83%.

Question: Which cytotoxicity at 10 µM does the source give for `COc1ccc(CN(Cc2cncn2C)CC2CCCO2)c(OC)c1` (stereo not given) here?
Answer: Its cytotoxicity at 10 µM is -4.48%.

Question: Which cytotoxicity at 10 µM does the source give for `Cc1cc(C[C@@H]2COC[C@H]2NCc2ccccc2C(F)(F)F)on1` here?
Answer: Its cytotoxicity at 10 µM is -6.15%.

Question: For `COCCC(=O)N1CCC2(CCN(Cc3cccc(F)c3)CC2)C1`, which cytotoxicity at 10 µM is on record?
Answer: Its cytotoxicity at 10 µM is -75.9%.

Question: For `Cc1n[nH]cc1CNC1CCN(c2ccc(F)cc2)CC1`, which cytotoxicity at 10 µM is on record?
Answer: The cytotoxicity at 10 µM was -54%.

Question: With `COCCN1CCOCC12CCN(c1ccc(C#N)cc1)CC2` as the compound, how does the cytotoxicity at 10 µM read?
Answer: Its cytotoxicity at 10 µM is -2.51%.

Question: Which cytotoxicity at 10 µM does the source give for `Cc1ccc(N2C[C@H]3OCC[C@H]3[C@H](C(=O)NCC3CC3)C2)nn1` here?
Answer: The cytotoxicity at 10 µM was -75.7%.

Question: Which cytotoxicity at 10 µM does the source give for `Cc1nnc(N2CC[C@H]3C[C@H](C(=O)N4CCOCC4)O[C@H]3C2)s1` here?
Answer: Its cytotoxicity at 10 µM is -0.671%.

Question: Which cytotoxicity at 10 µM does the source give for `O=C(c1cc2c(s1)CCCC2)N1CCc2nc(C3CCCN3)ncc2C1` (stereo not given) here?
Answer: Its cytotoxicity at 10 µM is -3.04%.

Question: For `Cc1cc(C(=O)N2CCC3(CC2)C(=O)N(C)CCN3CC(C)C)c(C)o1`, which cytotoxicity at 10 µM is on record?
Answer: The cytotoxicity at 10 µM was -112%.

Question: With `c1ccc(COC[C@H]2CC[C@H]3[C@H](CCN3Cc3cccs3)O2)nc1` as the compound, how does the cytotoxicity at 10 µM read?
Answer: The cytotoxicity at 10 µM was -85%.

Question: With `Fc1cccc(CN2C[C@@H]3COC[C@]3(COCc3ccncc3)C2)c1` as the compound, how does the cytotoxicity at 10 µM read?
Answer: Its cytotoxicity at 10 µM is -61.1%.

Question: Which cytotoxicity at 10 µM does the source give for `CNC(=O)[C@H]1CO[C@H]2CCN(Cc3ccc4ccccc4n3)C[C@H]2C1` here?
Answer: Its cytotoxicity at 10 µM is 8.05%.

Question: Which cytotoxicity at 10 µM does the source give for `Cc1nc(CN2C(=O)CC[C@@H]3[C@H]2CCN3C2CCOCC2)cs1` here?
Answer: Its cytotoxicity at 10 µM is -147%.

Question: With `O=C1NC2(CCNCC2)CC1c1ccccc1` (stereo not given) as the compound, how does the cytotoxicity at 10 µM read?
Answer: Its cytotoxicity at 10 µM is -72.7%.

Question: With `CN(Cc1ccncc1)C1COC2(CCN(Cc3ccsc3)CC2)C1` (stereo not given) as the compound, how does the cytotoxicity at 10 µM read?
Answer: Its cytotoxicity at 10 µM is -91.8%.

Question: Which cytotoxicity at 10 µM does the source give for `CNC(=O)c1cnc(C=Cc2cc(OC)c(O)c(OC)c2)s1` here?
Answer: The cytotoxicity at 10 µM was 1.64%.

Question: For `CCN1C[C@@H]2C[C@H](C(=O)NCc3cccnc3)[C@H](C1)O2`, which cytotoxicity at 10 µM is on record?
Answer: The cytotoxicity at 10 µM was 2.01%.
